Experimental data from ChEMBL document CHEMBL4725282, “Discovery of a Conformationally Constrained Oxazolidinone with Improved Safety and Efficacy Profiles for the Treatment of Multidrug-Resistant Tuberculosis” (J Med Chem, 2020).
In brackets after ≈: the same amount, converted by molar mass.

Experiments:
[1] = tested on: Mycobacterium tuberculosis; test: Antitubercular activity against Mycobacterium tuberculosis H37Rv incubated for 7 days by microplate alamar blue assay; assay type: functional; conditions: time 7 day, 168 h
In short: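 MIC determined by microplate alamar blue assay (MABA) following a published protocol.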

[2] = Inhibition of mitochondrial protein synthesis in rat H9c2 cells measured after 5 days by ELISA; assay type: cell-based; conditions: H9c2, 120 h
In short: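 H9C2 cells in DMEM with 10% FBS, seeded 1500/well. After 18 h, compound added at final 0.03–200 μM (3-fold series), then 5 days at 37 °C, 5% CO2; 0.5% DMSO negative control. MPS inhibition read by MitoBiogenesis In-Cell ELISA; IC50 calculated.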

[3] = Stability in CD-1 mouse liver microsome assessed as parent compound remaining at 1 uM measured after 30 mins in presence of NADPH by LC-MS/MS analysis; assay type: ADME; conditions: liver microsomes, read-out: Stabilty
In short: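 Liver microsomes (male CD-1 mouse or pooled human), 1 mg/mL protein, compound 1 µM, 37°C with shaking. Started with 1 mM NADPH or run without cofactor. Quenched with ice-cold ACN/MeOH containing internal standard. Parent quantified by LC-MS/MS; 30 min concentration normalised to time zero.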

[4] = Tmax in Balb/c mouse at 25 mg/kg, po by LC-MS/MS analysis; assay type: ADME, organism-based; conditions: in vivo
In short: (§1)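 Female BALB/c mice, 20-25 g, five per route. Dosed 25 mg/kg p.o. in 0.5% carboxymethyl cellulose or 2.5 mg/kg i.v. in 10% DMSO/saline. Blood sampled 5 min-72 h (p.o.) or 2 min-48 h (i.v.), quantified by LC/MS/MS with ESI+. Parameters by non-compartmental analysis; F = (AUCpo×dose_iv)/(AUCiv×dose_po)×100%.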

[5] = Cmax in Balb/c mouse at 25 mg/kg, po by LC-MS/MS analysis; assay type: ADME, organism-based; set-up: route oral, dose 25 mg/kg; conditions: in vivo
In short: (§2)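 Female BALB/c mice (20–25 g), five per route. Oral dose 25 mg/kg in 0.5% carboxymethyl cellulose; i.v. dose 2.5 mg/kg in 10% DMSO/physiological saline. Blood sampled 5 min–72 h after p.o. and 2 min–48 h after i.v. Analyte quantified by LC/MS/MS (ESI positive, C18, isocratic methanol/water). Parameters from non-compartmental analysis.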

[6] = AUC (0 to t) in Balb/c mouse at 25 mg/kg, po by LC-MS/MS analysis; assay type: ADME, organism-based; set-up: dose 25 mg/kg; conditions: in vivo; in short: as §2
[7] = Terminal half life in Balb/c mouse at 2.5 mg/kg, iv by LC-MS/MS analysis; assay type: ADME, organism-based; conditions: in vivo, read-out: beta t1/2 (converted); in short: as §1
[8] = AUC (0 to t) in Balb/c mouse at 2.5 mg/kg, iv by LC-MS/MS analysis; assay type: ADME, organism-based; set-up: dose 2.5 mg/kg; conditions: in vivo; in short: as §2
[9] = Toxicity in CD-1 mouse assessed as increase in bone marrow micronucleus formation up to 2000 mg/kg, po administered daily via gavage for 2 days measured measured 18 to 24 hrs post last dose by microscopic analysis; assay type: organism-based; conditions: in vivo, 48 h, time 2 day
In short: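 Male CD-1 (ICR) mice, 28.3-33.3 g, 3 per group. Oral gavage on 2 consecutive days, 24 h apart, at 100-2000 mg/kg; 500, 1000 and 2000 mg/kg analysed. Bone marrow harvested 18-24 h after last dose and scored microscopically for micronucleus frequency and PCE/total erythrocytes.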

[10] = Mutagenicity in Salmonella typhimurium TA100 up to 1000 ug measured after 48 to 72 hrs in absence of S9 fraction by Ames test; assay type: toxicity; conditions: salmonella enterica subsp. enterica serovar typhimurium, dose <=1000 µg, time 48-72 hrs
In short: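 Mini-Ames test in S. typhimurium TA100, up to 1000 μg/well, DMSO vehicle. Run with 10% S9 mix or PBS in molten top agar on minimal agar, 37 °C for 48-72 h. Revertants counted manually. Positive if revertants rise ≥2-fold over vehicle mean in a dose-related manner.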

[11] = Mutagenicity in Salmonella typhimurium TA98 up to 1000 ug measured after 48 to 72 hrs in presence of S9 fraction by Ames test; assay type: toxicity, subcellular; conditions: salmonella enterica subsp. enterica serovar typhimurium, dose <=1000 µg, time 48-72 hrs
In short: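 Mini-Ames, plate incorporation in 6-well format. Bacteria, compound (DMSO vehicle, top 1000 µg/well), and 10% S9 mix or PBS were mixed into molten agar at 45°C and poured over minimal agar, then incubated 37°C for 48-72 h. Revertants were counted manually and the background lawn inspected. A result is positive at ≥2-fold the mean vehicle revertants with a dose-related increase.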

[12] = molecular target: Voltage-gated inwardly rectifying potassium channel KCNH2 (Homo sapiens, UniProt Q12809); test: Inhibition of human ERG expressed in HEK293 cells by whole cell manual patch clamp method; assay type: cell-based
Voltage-gated inwardly rectifying potassium channel KCNH2, sequence (Q12809 whole entry): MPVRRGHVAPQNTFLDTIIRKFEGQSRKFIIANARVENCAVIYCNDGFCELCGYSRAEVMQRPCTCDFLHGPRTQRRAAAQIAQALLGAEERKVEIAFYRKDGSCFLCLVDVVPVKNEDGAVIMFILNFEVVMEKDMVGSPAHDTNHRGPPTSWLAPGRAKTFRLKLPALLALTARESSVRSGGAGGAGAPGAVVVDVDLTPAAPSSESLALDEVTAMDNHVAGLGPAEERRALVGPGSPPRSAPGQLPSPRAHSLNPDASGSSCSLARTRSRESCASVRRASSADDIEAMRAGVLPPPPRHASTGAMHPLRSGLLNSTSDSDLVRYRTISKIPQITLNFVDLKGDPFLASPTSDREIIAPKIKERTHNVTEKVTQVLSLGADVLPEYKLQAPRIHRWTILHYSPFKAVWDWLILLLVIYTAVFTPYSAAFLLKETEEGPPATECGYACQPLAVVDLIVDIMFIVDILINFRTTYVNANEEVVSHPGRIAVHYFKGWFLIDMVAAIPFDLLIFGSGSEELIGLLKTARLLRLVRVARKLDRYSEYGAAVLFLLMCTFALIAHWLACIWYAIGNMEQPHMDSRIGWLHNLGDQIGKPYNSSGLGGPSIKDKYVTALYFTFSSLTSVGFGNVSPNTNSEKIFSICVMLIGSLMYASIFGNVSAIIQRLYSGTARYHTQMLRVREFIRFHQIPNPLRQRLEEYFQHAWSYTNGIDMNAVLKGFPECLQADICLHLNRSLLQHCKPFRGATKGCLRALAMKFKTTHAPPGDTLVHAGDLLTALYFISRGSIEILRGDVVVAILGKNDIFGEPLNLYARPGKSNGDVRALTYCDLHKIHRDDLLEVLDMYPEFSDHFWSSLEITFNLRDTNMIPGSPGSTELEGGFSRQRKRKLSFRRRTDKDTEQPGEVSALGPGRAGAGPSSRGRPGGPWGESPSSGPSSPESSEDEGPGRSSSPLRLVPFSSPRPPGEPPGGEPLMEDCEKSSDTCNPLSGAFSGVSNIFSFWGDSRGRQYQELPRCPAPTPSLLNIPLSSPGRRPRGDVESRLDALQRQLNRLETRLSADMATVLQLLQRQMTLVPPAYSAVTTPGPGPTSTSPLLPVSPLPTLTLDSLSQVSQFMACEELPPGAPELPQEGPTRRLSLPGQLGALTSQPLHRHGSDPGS
In short: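 HEK293 cells stably transfected with hERG; currents recorded by whole-cell manual patch clamp at 25 °C, sampled at 10 kHz. Five concentrations (0.3–30 μM) in duplicate for IC50; dofetilide as positive control.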

[13] = Inhibition of human CaV alpha1c/alpha2/delta/beta2a expressed in HEK293 cells measured after 60 mins by fluo-4 AM dye based fluorescence assay; assay type: cell-based; conditions: HEK293, 1 h
In short: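 HEK-293 cells stably expressing human Cav1.2 (α1c, α2/δ, β2a) plus Kir2.3, seeded 1.2×10^4/well overnight in 1% FBS medium. Loaded with fluo-4 AM (4 μM), probenecid (5 mM) and brilliant black (1 mM) in 2× dye solution, 60 min at 37 °C. Ten concentrations from 1.52 to 30000 nM, duplicate, read on FLIPR (ex 470-495, em 515-575 nm). Inhibition normalised to KCl EC80 and solvent control; IC50 fitted.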

[14] = molecular target: T1, Amine oxidase [flavin-containing] B (Homo sapiens, UniProt P27338); test: Inhibition of recombinant human MAOB expressed in baculovirus infected insect cells using kynuramine as substrate measured after 20 mins by LC-MS/MS analysis
T1 sequence (P27338 whole entry): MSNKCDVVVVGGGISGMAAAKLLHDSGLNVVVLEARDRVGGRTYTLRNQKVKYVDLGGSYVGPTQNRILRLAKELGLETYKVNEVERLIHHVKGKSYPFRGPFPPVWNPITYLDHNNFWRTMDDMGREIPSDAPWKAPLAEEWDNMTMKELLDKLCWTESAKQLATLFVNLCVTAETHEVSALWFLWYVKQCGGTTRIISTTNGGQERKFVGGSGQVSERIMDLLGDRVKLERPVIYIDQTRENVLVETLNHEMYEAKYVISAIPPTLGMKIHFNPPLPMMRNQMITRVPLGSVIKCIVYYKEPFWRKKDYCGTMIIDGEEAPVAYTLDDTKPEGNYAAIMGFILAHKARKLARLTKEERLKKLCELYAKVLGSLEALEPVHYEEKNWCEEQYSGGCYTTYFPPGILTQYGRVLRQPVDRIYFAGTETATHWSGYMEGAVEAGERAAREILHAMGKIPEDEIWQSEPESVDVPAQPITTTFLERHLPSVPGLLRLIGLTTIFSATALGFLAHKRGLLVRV
In short: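 Recombinant human MAO-A or MAO-B (50 μg/mL) in 100 mM potassium phosphate pH 7.4 with 5 mM MgCl2. Kynuramine substrate at 50 μM (MAO-A) or 25 μM (MAO-B). […] 4-Hydroxyquinoline formation measured by LC-MS/MS versus vehicle; IC50 derived.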

In the case of `CC(=O)NC[C@@H]1OC(=O)N2c3cc(F)c(N4CCSCC4)cc3OC[C@@H]12`, the MIC [1] is reported as 0.03 µg/mL (≈ 0.0787 µM), the IC50 [2] is reported as over 100 µM and the remaining at 0.5 h, 1 µM [3] is reported as 48.7%. It also gave a Tmax [4] of 15 min, a Cmax [5] of 3000 ng/mL and an AUC(0-t) [6] of 6480 ng·h/mL. The half-life [7] was 55.4 min, the AUC(0-t) [8] was 1160 ng·h/mL and the Activity [9] was “Non-Toxic”. For the same compound, the Activity [10] was “Non-Toxic”, the Activity [11] was “Non-Toxic” and the IC50 [12] was over 30 µM. The IC50 [13] was over 30 µM and the IC50 [14] was 3.2 µM.

Compound `CC(=O)NC[C@@H]1OC(=O)N2c3cc(F)c(N4CC[S+]([O-])CC4)cc3OC[C@@H]12` has an MIC ([1]; Mycobacterium tuberculosis, H37Rv, read-out: MIC) of 0.44 µg/mL (≈ 1.11 µM), an IC50 [2] of 60.6 µM and a remaining at 0.5 h, 1 µM [3] of 100%. For the same compound, the Tmax [4] was 30 min, the Cmax [5] was 1520 ng/mL and the AUC(0-t) [6] was 8750 ng·h/mL. The half-life [7] was 229 min, the AUC(0-t) [8] was 443 ng·h/mL and the Activity [9] was “Non-Toxic”. For the same compound, the Activity [10] was “Non-Toxic”, the Activity [11] was “Non-Toxic” and the IC50 [12] was over 30 µM. It also gave an IC50 [13] of over 30 µM and an IC50 [14] of over 100 µM.
